Bioassay records: PubChem BioAssay, several laboratories
AI-2 QS mod: Vibrio harveyi AI-2 quorum sensing modulators, primary screen, JMH597 strain, luminescence/OD600 ratio; hit rate 0.4% among 300,000; Vibrio harveyi JMH597 AI-2 luminescence/OD600 ratio, 9 h; stronger effect = lower value; strain lacks LuxN and CqsS sensors; 0 = neutral-control median; activity change, % at 7.5 µM; in the data active means activity change below about -75%, passing the limit was not always enough; inconclusive means no clear call, values can overlap the other calls;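 further: luminescence divided by OD600 gain over 9 h not by final OD600 alone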
SUMO Mot1 rescue: yeast Mot1-301 growth rescue at high temperature, primary screen, SUMOylation pathway inhibitor project, S. cerevisiae, ATP luminescence, 38.5C. S. cerevisiae Mot1-301 growth rescue; percent above DMSO median, 100 means doubled. growth rescue, % at 18.8 µM. hit rate 1% among 320,000. AID 2716, 2010;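 active means every valid replicate shows activation above 250% relative to neutral control wells; inactive means the rest, any valid replicate at or below 250%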;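 further: OY570 slx delta 5 strain wells were the positive control but not used for scaling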
hERG protect: hERG rescue from dofetilide block, primary screen, cell-based, CHO-hERG, FluxOR thallium flux, dofetilide IC70; dofetilide IC70 present; activation (rescue from dofetilide block), less the hit threshold, % at 10 µM; hit rate 0.51% among 310,000; AID 1511, 2009;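 active means activation above the mean of controls blocked by dofetilide plus 5 SD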;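 further: thallium influx through hERG after potassium depolarization seen as dye fluorescence rise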
KCNQ1 act: potentiators or activators of KCNQ1 channel, primary screen, cell-based, thallium flux, high-throughput; AID 2648, 2010; B-score at 10 µM; hit rate 0.35% among 310,000; Potassium voltage-gated channel subfamily KQT member 1 (Homo sapiens), P51787; CHO-K1 KCNQ1, thallium flux FluxOR fluorescence; stronger effect = higher value;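 active means fluorescence ratio B-score, a plate-corrected score, at least three library SD, with initial intensity B-score within 5 SD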
Target sequence (P51787 whole entry, looked up): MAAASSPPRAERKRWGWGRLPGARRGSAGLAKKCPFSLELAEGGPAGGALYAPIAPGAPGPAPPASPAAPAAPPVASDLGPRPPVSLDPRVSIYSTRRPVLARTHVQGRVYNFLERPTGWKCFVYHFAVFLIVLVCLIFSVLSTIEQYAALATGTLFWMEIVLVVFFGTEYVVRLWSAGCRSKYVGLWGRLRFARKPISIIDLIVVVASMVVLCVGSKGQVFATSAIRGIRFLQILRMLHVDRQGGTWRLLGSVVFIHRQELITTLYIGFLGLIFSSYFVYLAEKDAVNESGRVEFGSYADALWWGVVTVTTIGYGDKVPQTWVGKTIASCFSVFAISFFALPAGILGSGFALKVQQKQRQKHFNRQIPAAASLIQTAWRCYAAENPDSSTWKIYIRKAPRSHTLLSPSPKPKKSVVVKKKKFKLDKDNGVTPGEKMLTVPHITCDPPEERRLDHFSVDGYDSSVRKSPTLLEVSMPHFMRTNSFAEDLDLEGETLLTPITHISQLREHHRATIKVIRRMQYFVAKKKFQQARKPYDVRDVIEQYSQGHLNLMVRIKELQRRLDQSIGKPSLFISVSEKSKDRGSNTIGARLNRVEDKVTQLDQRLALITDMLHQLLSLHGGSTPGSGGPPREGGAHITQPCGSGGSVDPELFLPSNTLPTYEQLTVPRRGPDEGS
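Test system: CHO-K1 cells stably expressing KCNQ1 / Medium: assay buffer / Also added: depolarizing K+/Tl+ stimulus, K2SO4 and Tl2SO4 each 12.5 mM in 5x stock / Incubation: 90 min dye loading and 20 min compound exposure, both at room temperature / Signal: thallium influx via FluxOR fluorescence, kinetic imaging / Evaluation: B score of baseline-normalized fluorescence ratio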
Cl transport mod: KCC2 cotransporter modulators, thallium flux, primary screen, cell-based, HEK293 KCC2, FluoZin-2 fluorescence, MLSMR; Solute carrier family 12 member 5 (Homo sapiens), Q9H2X9; hit rate 2.2% among 190,000; B-score of Tl+ flux slope (higher = more flux/activation; lower = inhibition) at 10 µM; KCC2 cells, thallium flux FluoZin-2 fluorescence;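 active means thallium flux slope and its plate-corrected score both differing from the plate sample mean at a set confidence after two filtering rounds, in either direction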;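 further: slope of fluorescence scaled to starting intensity during 10 to 20 s after thallium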
KCNQ1 inh: inhibitors of human KCNQ1 channel, primary screen, cell-based, thallium flux, high-throughput | Potassium voltage-gated channel subfamily KQT member 1 (Homo sapiens), P51787 | CHO-K1 KCNQ1, FluxOR thallium flux fluorescence; stronger effect = higher value | B-score at 10 µM | hit rate 1.3% among 310,000 | AID 2642, 2010;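 active means compounds whose thallium flux B-score, printed positive for inhibition, exceeds three library SD while starting fluorescence stays within three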;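 further: channel opened by potassium depolarization with thallium stimulus after 20 min compound exposure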
KCC2 sec1: KCC2 modulators in sodium-free buffer, confirmation, cell-based, HEK293 KCC2, thallium flux, secondary assay. hit rate 15% among 3,700. AID 1713, 2009. FluoZin2 fluorescence; stronger effect = higher value. shares compounds with Cl transport mod. normalised thallium flux (F/F0 slope) at 10 µM;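 active means thallium flux slope above the same plate's solvent-only control mean plus 3 SD; inconclusive means the two replicate wells disagree; inactive means no significant difference from solvent-only control wells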
KCC2 bumet counter: thallium flux persisting under bumetanide in KCC2 cells, confirmation, counter-screen for KCC2 modulator project, cell-based, HEK293 KCC2, FluoZin2, secondary assay 3. normalized thallium flux at 10 µM. hit rate 49% among 3,700. HEK293-KCC2 + bumetanide/ouabain; stronger effect = higher value. shares compounds with Cl transport mod;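 active means thallium entry rate above the same plate's blocked-transporter control wells by more than 3 SD; inconclusive means the two repeat wells disagree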;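 further: raw slope of fluorescence over initial fluorescence between 10 and 20 s after thallium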
KCC2 sec2: KCC2 modulators without ouabain present, confirmation, cell-based, HEK293 KCC2, thallium flux, FluoZin2, secondary assay 2 | normalized thallium flux at 10 µM | shares compounds with Cl transport mod | hit rate 23% among 3,700 | AID 1715, 2009 | thallium flux FluoZin2 fluorescence; actives lie on both sides; F/F0 rise rate, 10–20 s post-thallium;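 active means thallium flux slope more than 3 SD above or below the plate's solvent-only control mean, mostly below; inconclusive means the two repeat wells disagreed; inactive means no significant shift from solvent-only controls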;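 further: raw slope with 0.1% DMSO as baseline and bumetanide as block control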
HEK counter1: thallium flux modulation in parental HEK cells, confirmation, counter-screen for KCC2 modulator project, cell-based, counterscreen 1; shares compounds with Cl transport mod; HEK293 parental cells, thallium flux FluoZin2, ouabain; baseline-ratio fluorescence slope, 10–20 s after thallium; thallium flux rate (normalised fluorescence) at 10 µM; hit rate 46% among 3,700;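 active means thallium flux rate significantly above the same plate's solvent-only control wells, beyond their mean plus 3 SD; inconclusive means the two replicate wells gave conflicting results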
KCC2 ouabain: KCC2 inhibitors and activators, ouabain retest, confirmation, HEK-KCC2 cells | raw Tl+ flux slope (below DMSO = inhibition, above = activation) at 10 µM | hit rate 48% among 3,700 | shares compounds with Cl transport mod | AID 1717, 2009 | HEK293-KCC2, thallium flux FluoZin2 fluorescence; bidirectional: low = inhibitor, high = activator;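 active means thallium flux slope beyond 3 SD from same-plate DMSO control mean in most replicates, usually higher, sometimes lower; inconclusive means repeat tests gave conflicting results; inactive means no significant difference from controls in most replicates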;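 further: slope of initial-normalized fluorescence between seconds 10 and 20 after thallium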
HEK293 Tl flux2: native HEK Tl+ uptake effects, second counter-screen – HEK cells, counterscreen 2, counter-screen for KCC2 modulator project, confirmation. shares compounds with Cl transport mod. HEK293 parental, thallium flux FluoZin-2 fluorescence slope. thallium flux slope at 10 µM. hit rate 33% among 3,700;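 active means thallium flux slope above the same plate's solvent-control mean plus 3 SD in both duplicate wells; inconclusive means duplicate wells that disagreed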;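 further: run without ouabain in cells lacking the KCC2 cotransporter; slope of fluorescence scaled to its starting value between 10 and 20 s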
Active calls of the source: *; i = inactive; ? = inconclusive; . = no result given. An excerpt weighted towards active compounds, which were near 4.2% of everything screened.

SMILES	AI-2 QS mod	SUMO Mot1 rescue	hERG protect	KCNQ1 act	Cl transport mod	KCNQ1 inh	KCC2 sec1	KCC2 bumet counter	KCC2 sec2	HEK counter1	KCC2 ouabain	HEK293 Tl flux2
O=C(COC(=O)Cc1ccc(S(=O)(=O)N2CCOCC2)s1)Nc1ccc(OC(F)F)cc1	.	30	.	.	.	.	.	.	.	.	.	.
Cc1ccccc1Nc1nnc(SCC(=O)NC2CCCc3ccccc32)s1 (configuration not stated)	18	131	-6	i	-1.7	i	.	.	.	.	.	.
O=C(C1CC(c2ccccc2O)=NO1)N1CCc2ccccc2C1 (configuration not stated)	4	9	-3	i	-3.2*	i	0.0068	0.0053	?	0.008	0.018	0.011
Cc1ccc2nc(CSc3nc(C)cc(C)c3C#N)[nH]c2c1	-16	30	-8	i	5.9*	i	0.017	0.0035	0.025*	0.0061*	0.014	0.0094
COc1ccc(C(=O)NNC2CC(=O)N(Cc3ccc(Cl)cc3)C2=O)cc1OC (configuration not stated)	8	166	-3	i	0.54	i	.	.	.	.	.	.
C=CCC(=O)N1CCCC(CNC(=O)c2ccc(-c3ccccc3)cc2)C1 (configuration not stated)	31	14	-6	i	-5.5*	i	0.0081	0.0063	0.031	0.0076	0.014*	0.011
C=C(C)Cn1c(=S)[nH]c2ccccc2c1=O	7	137	-12	i	25*	i	0.014*	0.074*	0.031	0.024*	0.049*	0.014*
O=C(O)c1ccc(C=C(c2nc3ccccc3s2)c2nc3ccccc3s2)cc1	3	60	-26	i	-5.2*	i	0.0077	0.0068	0.031	0.0062	0.017	0.0095
Cc1ccc(C)c(OCc2nnc(N)s2)c1	9	7	-6	i	-0.0056	i	.	.	.	.	.	.
O=c1[nH]cnc2c1sc1nc(-c3ccccc3)c3c(c12)CCCC3	12	9	-5	i	0.017	i	.	.	.	.	.	.
O=C(CSc1ccccc1)N1CCN(c2ccccc2)CC1	2	-12	-9	i	.	i	.	.	.	.	.	.
Fc1ccc(-n2c(-c3ccc4ccccc4n3)n[nH]c2=S)cc1	25	-1	-8	i	6.6*	i	?	0.022*	0.032	0.018*	0.027*	0.018*
Fc1ccc(OCc2nc(-c3ccc(Br)o3)no2)c(F)c1	-52	23	-7	i	.	i	0.0066	0.0057	0.027	0.0062	0.015*	0.0088
COc1ccc(-c2csc(NC(=O)Cc3cccc4ccccc34)c2C(=O)O)cc1	18	.	-7	i	-4.1*	i	0.0078	0.0051	0.028	0.0084	0.017	0.011
COCCNC(=S)N/N=C(\C)c1ccc(Cl)s1	12	-13	-1	i	32*	i	0.014*	0.06*	0.033	0.02*	0.039*	0.012*
C/C(=N\NC(=S)Nc1cccc(C)c1)c1ccco1	8	-9	5.8*	13*	78*	i	0.028*	0.085*	?	0.063*	0.058*	0.062*
COC(=O)c1ccc(/C(O)=C(\C#N)c2nc3ccccc3s2)cc1	48	65	-13	i	-6.8*	i	0.008	0.0068	0.034	0.0038	0.013*	0.01
O=C(Cc1ccc(-n2cccc2)cc1)N1CCN(c2ccccc2F)CC1	-6	8	-8	i	-6.8*	i	0.0078	0.0055	0.032	0.0038	0.016*	0.012
O=C(c1cc2c(s1)-c1ccccc1S(=O)(=O)C2)N1CCN(Cc2ccccc2)CC1	20	271	-6	i	-2.7	i	0.0062	0.0058	0.028	0.0065	?	0.0093
O=C(NCc1c(Cl)cccc1Oc1ccccc1)c1ccccc1	10	-17	-10	i	-0.71	i	.	.	.	.	.	.
COc1cc(Cl)c(C)cc1NC(=O)CN(C)Cc1cccc(OC)c1OC	12	5	-8	i	-3.6*	i	0.0078	0.0042	0.028	0.0061*	0.018	?
COc1ccccc1CN(Cc1nc2ccccc2c(=O)[nH]1)S(=O)(=O)c1ccc(C)cc1	18	9	-4	i	.	i	0.0094	0.0059	0.03	0.0071	0.019	0.01
CC(C)Cn1c(-c2ccc(Br)o2)n[nH]c1=S	32	-20	-2	i	12*	i	0.018*	0.04*	0.034	0.019*	0.032*	0.012*
O=C(Nc1nc2c(F)cc(F)cc2s1)c1ccccn1	12	14	-11	i	23*	i	0.02*	0.11*	0.031	0.039*	0.076*	0.015*
O=C(Nc1nc(-c2cccs2)c(C(=O)C(F)(F)F)s1)c1ccco1	35	44	-22	i	-0.16	i	.	.	.	.	.	.
